In the library only some 2.9% were active in any assay of this set; here they are far more common.
SUMO Mot1 rescue – inhibitors of SUMOylation pathway: yeast Mot1-301 growth rescue; AID 2716; 1% of 320,000 active; S. cerevisiae Mot1-301 growth rescue, ATP luminescence, 38.5C; percent above DMSO median, 100 means doubled; growth rescue, % at 18.8 µM;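 active = every valid replicate shows activation above 250% relative to neutral control wells; inactive = the rest, any valid replicate at or below 250%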;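 note: OY570 slx delta 5 strain wells were the positive control but not used for scaling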
NLRP3 yeast inh – inhibitors of NALP3 inflammasome in yeast | 0.39% of 330,000 active | AID 2825 | inhibition, % at 10 µM | Yeast reconstituted NLRP3/ASC/caspase-1, beta-gal luminescence, 24 h;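 active = inhibition of 50% or more; inactive = inhibition below 50%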;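 note: plate controls were induced DMSO wells for no effect and uninduced yeast grown without galactose for full effect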
NALP1 yeast inh – inhibitors of NALP1 inflammasome in yeast. S. cerevisiae NALP1/ASC/caspase-1 growth, X-gal OD620, 72 h. 0.61% of 280,000 active. AID 2071. inhibition, % at 10 µM; in the data active = inhibition mostly above about 24%, no sharp cut-off; inactive = mostly below about 32%
VIM-2 inh – blocks Pseudomonas aeruginosa VIM-2 metallo-beta-lactamase. purified VIM-2, nitrocefin hydrolysis, epi-absorbance fluorescence. 0.89% of 290,000 active. inhibition, % at 5.6 µM;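 active = inhibition above the mean of all tested compounds plus 3 SD, cutoff set per screening run, cut at about 7.5% in these data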;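 note: red hydrolysis product quenches plate fluorescence so inhibitors raise well fluorescence; 0% = enzyme with DMSO and 100% = DMSO without enzyme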
PolyA inhibitor – blocks polyadenylation in yeast reporter cells | S. cerevisiae SKY197-pL101 polyadenylation reporter, beta-gal luminescence; efflux-impaired pdr1/pdr3 knockout yeast; score 100 = 6 SD above DMSO | activity score, % at 12 µM | 0.02% of 300,000 active | AID 1875;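 active = lowest replicate activity score at least 50, where 100 means six control SD above control mean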;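 note: yeast exposed to compound for 9 h at 30 °C; higher score means more reporter readthrough which indicates perturbed polyadenylation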
IMP-1 inhibitor – inhibitors of Pseudomonas aeruginosa IMP-1 metallo-beta-lactamase | purified IMP-1, nitrocefin hydrolysis, epi-absorbance fluorescence | inhibition, % at 5.6 µM | 0.45% of 290,000 active;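 active = inhibition above the mean plus 3 SD of all compounds in the same screening run, cut at about 4.5% in these data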;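 note: 0% = IMP-1 with DMSO and 100% = DMSO wells lacking enzyme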
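Assay system: purified recombinant IMP-1 beta-lactamase. Input: IMP-1 0.2 nM before substrate addition. Buffer or medium: Zinc- and detergent-supplemented HEPES buffer, pH 7.1. Schedule: 25 °C, 15 min preincubation, 25 min reaction. Signal: Epi-absorbance fluorescence, 480 nm excitation, 530 nm emission. Evaluation: percent inhibition from optical density relative to buffer-blank wells.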
NALP3 yeast conf – confirmation of NALP3 inhibitors in yeast; shares compounds with NLRP3 yeast inh; yeast expressing human NALP3, luminescence; inhibition, % at 10 µM; 81% of 1,300 active; AID 435006; in the data active = inhibition above about 48%
Casp1-ASC yeast – active in yeast caspase-1-ASC counter-screen for NALP3 inhibitors. yeast expressing Caspase-1-ASC, luminescence counter screen. inhibition, % at 10 µM. 66% of 1,000 active. shares compounds with NLRP3 yeast inh
NALP3 retest – retest-confirmed inhibitor of NALP3 in yeast; shares compounds with NLRP3 yeast inh; yeast expressing human NALP3, luminescence read-out; inhibition, % at 10 µM; 53% of 1,000 active
* marks the source's active call; other numbers are inactive results; ? = inconclusive; · = not tested or not shown. Cut-off read from the data, not from the text of the source, unless noted: active = inhibition above about 50%; inactive = the rest.

SMILES	SUMO Mot1 rescue	NLRP3 yeast inh	NALP1 yeast inh	VIM-2 inh	PolyA inhibitor	IMP-1 inhibitor	NALP3 yeast conf	Casp1-ASC yeast	NALP3 retest
CC(=O)Nc1c(-c2cc(=O)oc3cc(C)ccc23)oc2ccccc12	·	-4	12	-2	6	-3	·	·	·
CCCCCCCCCCCCOC(=O)C[N+](C)(C)C	53	54*	·	-3	11	-2	46	59*	52*
Cc1cccc(C(=O)Nc2scc(-c3ccc(Br)cc3)c2C(=O)O)c1	-1	61*	·	·	?	·	61*	13	26
CC1(C)CC(=O)/C(=C\c2cccc([N+](=O)[O-])c2)C(C)(C)N1	-18	59*	67*	0	6	-1	55*	23	37
Cc1snc(SCc2ccc(Cl)cc2)c1C#N	32	52*	28	4	1	-1	49*	63*	25
Cc1c(C(=O)NCCN2CCCC(O)C2)oc2c(F)cccc12 (stereo unspecified)	3	14	5	-1	4	-1	·	·	·
CCN(CC)S(=O)(=O)c1ccc(C(=O)Nc2cc(C)cc(C)c2)cc1	·	51*	-6	0	22	-1	52*	32	42
CCOc1ccc(N/C=C/C(=O)c2ccccc2)c([N+](=O)[O-])c1	-25	59*	51*	-4	-4	-3	-27	·	·
COc1ccc(C(=O)NNC(=S)NC(=O)c2ccc(F)cc2)cc1Br	-8	62*	·	·	24	·	71*	60*	60*
COc1ccc(CNC(=O)c2c(C)oc3c2C(=O)c2ccccc2C3=O)cc1	-29	69*	40	-2	-12	-3	71*	5	43
Cc1cccc(C)c1NC(=O)CN(C)C(=O)CN1C(=O)NC2(CCCC2)C1=O	6	-7	·	·	11	·	·	·	·
Fc1ccc(NCc2nnc(SCc3ccccc3)o2)cc1	-5	25	3	1	-8	0	·	·	·
CC(C)N=C(N)N=C(N)Nc1ccc(Cl)cc1	·	11	·	·	·	·	·	·	·
O=C(Nc1ccc(-c2nc3cccnc3s2)cc1)c1ccco1	-16	51*	·	-2	-12	-1	72*	46	48
COc1ccc(-c2[nH]ncc2/C=N\NC(=O)c2ccc(Br)o2)cc1OC	7	4	2	-6	-12	-4	·	·	·
CN(C(=O)c1ccc(Cl)cc1)C1CCS(=O)(=O)C1 (stereo unspecified)	5	-1	·	·	·	·	·	·	·
Cc1c(O)ccc2c3c(c(=O)oc12)CCC(C)C3 (stereo unspecified)	26	21	·	0	-13	-3	·	·	·
Nc1nc(-c2cc(-c3ccccc3)no2)cs1	2	56*	-4	-2	5	-2	75*	64*	61*
CCCNC(=O)c1ccc(N2CCC3(CC2)CC(c2ccccc2)=NO3)c(N)c1	-11	9	7	3	4	2	·	·	·
O=C(Nc1ccc([N+](=O)[O-])cn1)C1CCCCC1	10	8	35	-1	1	-2	·	·	·
CCCSc1nnc(Sc2nnnn2-c2ccccc2)s1	-19	58*	13	-3	-16	-4	66*	60*	46
CCOc1ccc(C(=O)c2cc([N+](=O)[O-])ccc2Cl)cc1	28	67*	8	-1	-14	-1	67*	72*	69*
Cc1cccc(C)c1Nc1ncnc2ccccc12	161	6	9	-2	-8	-2	·	·	·
Cn1c(=O)c(C(=O)NNC(=O)c2ccccc2F)c(O)c2ccccc21	282	64*	17	0	31	-1	82*	45	54*
